In test [1] the target is Adenosine receptor A2a (Mus musculus) (UniProt Q60613). As to the kind of experiment: Displacement of [3H]2-[p-(2-carboxyethyl)phenylethylamino]-5'-N-ethylcarboxamidoadenosine from mouse adenosine A2A receptor expressed in HEK293 cell membranes at 10 uM after 60 mins by liquid scintillation counting analysis relative to control. For orientation: Loss of bound radioactivity is the signal in a displacement assay; it reports binding, not function.

The target in test [2] is Adenosine receptor A2a (Homo sapiens) (UniProt P29274). As to the kind of experiment: Displacement of [3H]2-[p-(2-carboxyethyl)phenylethylamino]-5'-N-ethylcarboxamidoadenosine from human adenosine A2A receptor expressed in HEK293 cell membranes at 10 uM after 60 mins by liquid scintillation counting analysis relative to control.
Chain of Adenosine receptor A2a (Homo sapiens) (P29274 whole entry): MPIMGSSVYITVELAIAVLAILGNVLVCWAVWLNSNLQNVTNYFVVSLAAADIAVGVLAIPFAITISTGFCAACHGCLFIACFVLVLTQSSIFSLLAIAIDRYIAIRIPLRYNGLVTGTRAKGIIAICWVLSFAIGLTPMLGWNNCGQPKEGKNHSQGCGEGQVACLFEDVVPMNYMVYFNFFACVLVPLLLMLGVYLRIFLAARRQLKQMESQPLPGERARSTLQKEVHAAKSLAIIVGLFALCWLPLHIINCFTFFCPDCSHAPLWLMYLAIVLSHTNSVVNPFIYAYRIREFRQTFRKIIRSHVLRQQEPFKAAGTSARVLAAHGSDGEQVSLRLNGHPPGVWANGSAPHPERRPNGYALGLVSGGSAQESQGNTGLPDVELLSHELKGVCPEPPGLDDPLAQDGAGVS
For test [3], the target named is T1, Adenosine receptor A1 (Mus musculus, UniProt Q60612).
T1 sequence (Q60612 whole entry): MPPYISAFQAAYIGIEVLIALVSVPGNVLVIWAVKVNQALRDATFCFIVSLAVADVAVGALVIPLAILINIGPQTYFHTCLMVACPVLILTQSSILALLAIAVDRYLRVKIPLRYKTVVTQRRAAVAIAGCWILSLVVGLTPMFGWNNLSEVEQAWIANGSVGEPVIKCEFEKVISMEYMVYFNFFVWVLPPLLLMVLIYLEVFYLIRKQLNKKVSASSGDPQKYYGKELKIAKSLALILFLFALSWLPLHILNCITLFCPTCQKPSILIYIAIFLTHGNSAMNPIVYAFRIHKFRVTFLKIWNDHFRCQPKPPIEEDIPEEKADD
Kind of test: Partial agonist activity at mouse adenosine A1 receptor expressed in HEK293 cell membranes assessed as inhibition of forskolin-stimulated cAMP production preincubated for 30 mins prior to forskolin-treatment measured after 15 mins by ELISA. The test is classed as functional, cell-based.

Another test concerns the target T2, Adenosine receptor A3 (Mus musculus, UniProt Q61618).
T2 sequence (Q61618 whole entry): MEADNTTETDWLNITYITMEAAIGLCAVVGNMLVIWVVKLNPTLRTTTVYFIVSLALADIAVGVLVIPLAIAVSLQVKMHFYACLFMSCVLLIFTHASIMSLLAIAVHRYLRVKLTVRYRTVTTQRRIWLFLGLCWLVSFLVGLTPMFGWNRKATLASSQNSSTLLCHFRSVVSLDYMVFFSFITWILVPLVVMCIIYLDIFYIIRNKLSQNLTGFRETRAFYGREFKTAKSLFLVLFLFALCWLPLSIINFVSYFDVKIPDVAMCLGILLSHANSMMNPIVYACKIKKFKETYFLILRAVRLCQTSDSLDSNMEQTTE
As to the kind of experiment: Agonist activity at mouse adenosine A3 receptor expressed in HEK293 cell membranes assessed as inhibition of forskolin-stimulated cAMP production preincubated for 30 mins prior to forskolin-treatment measured after 15 mins by ELISA. The format is functional, cell-based.

Test [4] has as its target T3, Adenosine receptor A3 (Mus musculus) (UniProt Q61618).
T3 sequence (whole entry): T2 sequence (Q61618 whole entry)
As to the kind of experiment: Agonist activity at mouse adenosine A3 receptor expressed in HEK293 cell membranes assessed as inhibition of forskolin-stimulated cAMP production preincubated for 30 mins prior to forskolin-treatment measured after 15 mins by ELISA relative to control. The format is functional, cell-based.

Test [5] deals with Mus musculus. Kind of test: Antiallodynic activity in CD-1 mouse chronic constriction injury-induced neuropathic pain model assessed as effect on contralateral paw withdrawal threshold at 3 micromol/kg, ip. The test is classed as functional, organism-based. A digest of the protocol: (§1)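 Male CD-1 mice (25–30 g) with chronic constriction injury of left sciatic nerve under isoflurane. At peak mechanoallodynia on day 7, given 3 μmol/kg ip in 5% DMSO/saline, or vehicle; n = 6. Paw withdrawal thresholds (g) measured on ipsilateral and contralateral paws over time. Experimenters blinded.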

For test [6], the target named is T4, Adenosine receptor A3 (Homo sapiens) (UniProt P0DMS8).
T4 sequence (whole entry): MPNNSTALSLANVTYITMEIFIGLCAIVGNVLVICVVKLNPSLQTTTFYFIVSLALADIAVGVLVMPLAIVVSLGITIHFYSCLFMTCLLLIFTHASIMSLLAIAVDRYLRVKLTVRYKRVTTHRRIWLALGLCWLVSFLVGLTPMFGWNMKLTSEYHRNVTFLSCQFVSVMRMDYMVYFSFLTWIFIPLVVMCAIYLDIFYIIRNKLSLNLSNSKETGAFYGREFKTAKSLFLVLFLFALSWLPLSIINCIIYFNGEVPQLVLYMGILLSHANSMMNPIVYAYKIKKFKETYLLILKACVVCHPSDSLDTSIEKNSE
Kind of test: Activity at human adenosine A3 receptor expressed in CHO cell membranes assessed as inhibition of forskolin-stimulated cAMP production at 10 uM preincubated for 30 mins prior to forskolin-treatment measured after 15 mins by ELISA relative to 5'-N-ethylcarboxamidoadenosine. The test is classed as functional, cell-based. In a few lines: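 Whole CHO cells stably expressing hA3AR, plated 24 h, washed with DMEM/50 mM HEPES pH 7.4. […] Forskolin (10 μM) then added for 15 min. Lysed in 0.1 M HCl; cAMP by enzyme immunoassay at 450 nm. Efficacy as % of reference maximum; mean ± SEM, n = 3–5.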
A general note: cAMP levels reflect the balance of adenylyl cyclase and phosphodiesterase activity.

The subject of test [7] is Mus musculus. As to the kind of experiment: Antiallodynic activity in CD-1 mouse chronic constriction injury-induced neuropathic pain model assessed as reversal of mechanoallodynia at 3 micromol/kg, ip at 1 hr post-treatment. The test is classed as functional, organism-based. A digest of the protocol: as §1
The subject of test [8] is Mus musculus. As to the kind of experiment: Antiallodynic activity in adenosine A3 receptor knockout C57BL/6J mouse chronic constriction injury-induced neuropathic pain model assessed as reversal of mechanoallodynia at 3 micromol/kg, ip measured 1 to 5 hrs post-treatment.
Test [9] has as its target T3, Adenosine receptor A3 (Mus musculus). As to the kind of experiment: Activity at mouse adenosine A3 receptor expressed in HEK293 cell membranes assessed as inhibition of forskolin-stimulated cAMP production preincubated for 30 mins prior to forskolin-treatment measured after 15 mins by ELISA relative to 2-chloro-N6-(3-iodobenzyl)adenosine-5'-N-methyluronamide. The format is functional, cell-based.

For test [10], the target named is T5, Adenosine receptor A1 (Mus musculus) (UniProt Q60612).
T5 sequence (whole entry): T1 sequence (Q60612 whole entry)
Kind of test: Displacement of [125I]N6-(4-amino-3-iodobenzyl)adenosine-5'-N-methyluronamide from mouse adenosine A1 receptor expressed in HEK293 cell membranes at 10 uM after 60 mins by liquid scintillation counting analysis relative to control.

Test [11] addresses T6, Adenosine receptor A1 (Homo sapiens) (UniProt P30542).
T6 sequence (whole entry): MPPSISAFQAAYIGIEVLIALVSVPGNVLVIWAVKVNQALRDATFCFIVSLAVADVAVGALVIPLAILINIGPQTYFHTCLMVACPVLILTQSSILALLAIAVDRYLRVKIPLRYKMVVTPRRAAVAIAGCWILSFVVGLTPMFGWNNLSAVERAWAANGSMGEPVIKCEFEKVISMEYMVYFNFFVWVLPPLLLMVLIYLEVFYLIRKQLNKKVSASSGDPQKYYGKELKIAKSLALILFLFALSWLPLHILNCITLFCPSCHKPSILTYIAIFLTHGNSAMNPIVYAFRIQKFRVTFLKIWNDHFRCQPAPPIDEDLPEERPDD
Kind of test: Displacement of [3H]N6-R-phenylisopropyladenosine from human adenosine A1 receptor expressed in CHO cell membranes at 10 uM after 60 mins by liquid scintillation counting analysis relative to control.

For test [12], the target named is Adenosine receptors; A1 & A3 (Homo sapiens) (UniProt P30542+P0DMS8). Kind of test: Selectivity ratio of Ki for human adenosine A1 receptor to Ki for human adenosine A3 receptor.
Test [13] deals with T5, Adenosine receptor A1 (Mus musculus). Kind of test: Agonist activity at mouse adenosine A1 receptor expressed in HEK293 cell membranes assessed as inhibition of forskolin-stimulated cAMP production up to 10 uM […] measured after 15 mins […]. The format is functional, cell-based. A digest of the protocol:
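2 × 10^5 cells/tube coincubated with forskolin (10 μM) and ligand, up to 10 μM, for 15 min at 37 °C. Stopped with 1 N HCl; cAMP by competitive binding assay. Full agonist 44 as reference; sigmoidal fit; mean ± SEM, n = 4–7.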

Test [14] is filed under the species Mus musculus. Kind of test: Selectivity ratio of Ki for mouse adenosine A1 receptor to Ki for mouse adenosine A3 receptor.
Test [15] is filed under the species Mus musculus. Kind of test: Selectivity ratio of Ki for mouse adenosine A2A receptor to Ki for mouse adenosine A3 receptor.
Another test concerns CHO. As to the kind of experiment: Selectivity ratio of Ki for human adenosine A2A receptor expressed in HEK293 cell membranes to Ki for human adenosine A3 receptor expressed in CHO cell membranes. The test is classed as cell-based.
Test [16] relates to Mus musculus. As to the kind of experiment: Antiallodynic activity in CD-1 mouse chronic constriction injury-induced neuropathic pain model assessed as reversal of mechanoallodynia at 3 micromol/kg, ip measured 1 to 5 hrs post-treatment in presence of MRS1523. The test is classed as functional, organism-based.
For test [17], the target named is T3, Adenosine receptor A3 (Mus musculus). Kind of test: Displacement of [125I]N6-(4-amino-3-iodobenzyl)adenosine-5'-N-methyluronamide from mouse adenosine A3 receptor expressed in HEK293 cell membranes at 10 uM after 60 mins by liquid scintillation counting analysis relative to control.
Test [18] has as its target T1, Adenosine receptor A1. Kind of test: Agonist activity at mouse adenosine A1 receptor expressed in HEK293 cell membranes assessed as inhibition of forskolin-stimulated cAMP production preincubated for 30 mins prior to forskolin-treatment measured after 15 mins by ELISA. The format is functional, cell-based.

Active and inactive are the calls of the source.

Chain of Adenosine receptor A2a (Mus musculus) (Q60613 whole entry): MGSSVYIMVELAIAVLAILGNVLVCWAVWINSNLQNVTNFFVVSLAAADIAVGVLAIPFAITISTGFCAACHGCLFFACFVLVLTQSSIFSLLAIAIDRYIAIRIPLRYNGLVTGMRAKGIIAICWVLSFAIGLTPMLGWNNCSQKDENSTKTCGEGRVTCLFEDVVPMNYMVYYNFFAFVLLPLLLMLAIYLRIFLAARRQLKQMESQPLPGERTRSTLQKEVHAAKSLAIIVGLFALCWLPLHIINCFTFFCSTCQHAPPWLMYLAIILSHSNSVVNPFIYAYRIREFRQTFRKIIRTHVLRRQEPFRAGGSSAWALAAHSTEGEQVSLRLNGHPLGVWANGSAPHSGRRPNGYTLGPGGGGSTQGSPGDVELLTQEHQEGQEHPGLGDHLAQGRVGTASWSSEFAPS

The inhibition is the percentage by which the read-out fell short of the control. On to `CNc1nc(C#Cc2ccccc2)nc2c1ncn2[C@H]1[C@H](O)[C@H](O)[C@@H]2C[C@@H]21`, for which, in test [1], the inhibition turned out to be 8%.
As a reminder, the EC50 is the midpoint of the concentration-response curve. As a reminder, the Emax is the maximal effect, on the per cent scale that the assay sets. As to `CNC(=O)[C@@]12C[C@@H]1[C@@H](n1cnc3c(NCc4cccc(Cl)c4)nc(C#Cc4ccc(S(=O)(=O)O)cc4)nc31)[C@H](O)[C@@H]2O`, the inhibition in test [2] was determined as 23%; in test [1], 14%. For the same molecule, the EC50 on Adenosine receptor A1 [3] turned out to be 495 nM; at Adenosine receptor A3 it was 13 nM. Moreover, the maximal effect (Emax) in [4] stood at 45%. In addition, in the test with Mus musculus [5], the result was inactive. In addition, the Efficacy in [6] stood at 96.8%; in [9] it was 95.7%. Also, the outcome with Mus musculus [7] and with Mus musculus [8] was Active.
As to `CCNc1nc(C#Cc2ccccc2)nc2c1ncn2[C@H]1[C@H](O)[C@H](O)[C@@H]2C[C@@H]21`, the inhibition in test [1] and in [10] was 49% each time.
`O=S(=O)(O)c1ccc(CCNc2nc(C#Cc3ccccc3)nc3c2ncn3[C@H]2[C@H](O)[C@H](O)[C@@H]3C[C@@H]32)cc1`: the inhibition was 15% in test [2], 10% in test [11], 1% in [1] and 18% in test [10]. In [6], the Efficacy turned out to be 7.2%.
On to `CNC(=O)[C@@]12C[C@@H]1[C@@H](n1cnc3c(NCCc4ccccc4)nc(C#Cc4ccccc4)nc31)[C@H](O)[C@@H]2O`, for which the inhibition amounted to 32% in test [2], 11% in test [11], 1% in test [1] and 25% in [10]. Further, the EC50 on Adenosine receptor A3 stood at 3.33 nM. Further, the Emax in test [4] amounted to 47%. Also, the Efficacy in test [6] was found to be 105%; in [9], 115%.
Turning to `O[C@@H]1[C@H](O)[C@@H]2C[C@@H]2[C@H]1n1cnc2c(NCc3cccc(Cl)c3)nc(C#Cc3ccc(-c4ccccc4)cc3)nc21`, the inhibition in [1] was 0%.
Regarding `CNC(=O)[C@@]12C[C@@H]1[C@@H](n1cnc3c(NCc4cccc(Cl)c4)nc(C#Cc4cccc(S(=O)(=O)O)c4)nc31)[C@H](O)[C@@H]2O`, the inhibition in test [2] was found to be 7%; in test [11], 16%; in test [1], 1%; in test [10], 15%. In addition, the EC50 at Adenosine receptor A3 amounted to 2.6 nM. Further, the Ratio Ki in test [12] is > 10000; in the test filed under Mus musculus [14] it was > 1000; in the test listed under Mus musculus [15], > 1000; in the test on CHO, > 10000. Further, the Emax in test [4] is 50%. In addition, the inhibition result in test [13] is “inactive”. Also, the result in the test on Mus musculus [5] and with Mus musculus [8] was inactive. For the same molecule, the Efficacy worked out at 98.2% in [6] and 89.3% in test [9]. Further, the outcome in the test with Mus musculus [7] and in the test on Mus musculus [16] was Active.
As to `CNC(=O)[C@@]12C[C@@H]1[C@@H](n1cnc3c(NCCc4ccc(S(=O)(=O)O)cc4)nc(C#Cc4ccccc4)nc31)[C@H](O)[C@@H]2O`, the inhibition in test [2] amounted to 1%; in test [11], 9%; in test [1] it was 0%; in test [10] it was 7%. Besides, the Efficacy in test [6] stood at 93.8%.
On to `O[C@@H]1[C@H](O)[C@@H]2C[C@@H]2[C@H]1n1cnc2c(NCC(c3ccccc3)c3ccccc3)nc(C#Cc3ccccc3Cl)nc21`, for which the inhibition turned out to be 54% in [17], 16% in [1] and 23% in test [10].
For the molecule `CNC(=O)[C@H]1O[C@@H](n2cnc3c(NCc4cccc(I)c4)nc(Cl)nc32)[C@H](O)[C@@H]1O`, in [4], the Emax amounted to 41%.
Turning to `OC[C@H]1O[C@@H](n2cnc3c(NC4CCCC4)nc(Cl)nc32)[C@H](O)[C@@H]1O`, the EC50 on Adenosine receptor A1 [18] was 17.7 nM.
Take `CCNc1nc(C#Cc2ccccc2Cl)nc2c1ncn2[C@H]1[C@H](O)[C@H](O)[C@@H]2C[C@@H]21`: the inhibition in test [17] came out at 50%; in [1], 11%; in test [10], 47%.

The values are drawn from ChEMBL document CHEMBL2401698 (J Med Chem, 2013).
